Laboratory results taken from ChEMBL document CHEMBL4038311, “An Ursolic Acid Derived Small Molecule Triggers Cancer Cell Death through Hyperstimulation of Macropinocytosis” (J Med Chem, 2017).
pIC50: −log10 of the molar value. The source made the active and inactive calls. The calls are words filed in the database; no cut-off is given here.

Columns and labels:
[1] = test system: HeLa; experiment: Induction of apoptosis in human HeLa cells assessed as increase in cleaved PARP1 levels at 20 to 30 uM after 24 to 48 hrs by Western blot analysis; format: functional, cell-based
Outline: (§1)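 HeLa given indicated concentrations. RIPA lysates, BCA-quantified, SDS-PAGE and PVDF transfer. Anti-caspase-3 or anti-PARP1 applied overnight at 4 °C after 1 h 5% milk block, secondary 2 h at RT. Infrared imaging, GAPDH as loading control.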

[2] = test system: HeLa; experiment: Induction of methuosis in human HeLa cells assessed as decrease in cell viability preincubated cells with vacuolar-type H+-ATPase inhibitor Baf-A1 for 1 hr followed by compound addition measured after 48 hrs by CCK8 assay; format: functional, cell-based
Outline: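 HeLa incubated 1 h with 100 nM Baf-A1 before compound addition. Viability measured by CCK-8 at 450 nm against DMSO control.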

[3] = test system: HeLa; experiment: Induction of methuosis in human HeLa cells assessed as decrease in cell viability preincubated cells with dynamin inhibitor dynasore for 1 hr followed by compound addition measured after 48 hrs by CCK8 assay; format: functional, cell-based
[4] = test system: HeLa; experiment: Induction of macropinocytosis in human HeLa cells assessed as colocalization of lucifer yellow and early endosomal marker EEA1 at 20 uM after 6 to 24 hrs by confocal microscopic analysis; format: functional, cell-based
Outline: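 HeLa on poly-L-lysine coverslips given 0.1% DMSO or 20 µM for indicated times, then loaded with Lucifer yellow CH. Fixed in 4% PFA 30 min, permeabilized with 0.1% Triton X-100, blocked with 5% BSA. Anti-EEA1, -LAMP1 or -Rab7 applied overnight at 4 °C, Alexa488 secondary 1 h, DAPI counterstain. Confocal imaging.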

[5] = Cytotoxicity against HDF assessed as cell viability at 20 uM after 24 to 48 hrs by CCK8 assay relative to control; format: cell-based; details: human, HDF cells; read-out: Activity
Outline: (§2)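 C2C12 or HDF cells, seeded at 5000/well, given 20 µM or 0.1% DMSO for 24 h or 48 h. CCK-8 absorbance read at 450 nm, relative to DMSO control. Six parallel wells, at least three independent repeats.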

[6] = test system: HepG2; experiment: Anticancer activity against human HepG2 cells assessed as vacuole formation at 20 uM after 24 hrs by phase contrast microscopic analysis; format: functional, cell-based
[7] = test system: SK-N-MC; experiment: Anticancer activity against human SK-N-MC cells assessed as cell viability at 20 uM after 48 hrs by CCK8 assay relative to control; format: functional; details: read-out: Activity
Outline: (§3)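 Cells (5000/well, pre-incubated overnight) exposed to 20 µM for 48 h. CCK-8 absorbance read at 450 nm. Viability given as percent of vehicle (DMSO) control, mean ± SD. Six parallel wells per condition, at least three independent repeats.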

[8] = test system: HeLa; experiment: Induction of macropinocytosis in human HeLa cells assessed as lucifer yellow accumulation in phase-lucent vacuole at 20 uM after 24 hrs by confocal microscopic analysis; format: functional, cell-based
[9] = test system: HepG2; experiment: Anticancer activity against human HepG2 cells assessed as cell viability at 20 uM after 48 hrs by CCK8 assay relative to control; format: functional; details: HepG2, 48 h, read-out: Activity; outline: as §3
[10] = test system: HeLa; experiment: Induction of methuosis in human HeLa cells assessed as increase in vacuole formation preincubated cells with actin inhibitor cytochalasin D for 1 hr followed by compound addition measured after 24 hrs by phase contrast microscopic analysis; format: functional, cell-based
Outline: (§4)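 HeLa cells grown in DMEM with 10% FBS, 100 U/ml penicillin and 100 µg/ml streptomycin at 37 °C, 5% CO2 humidified air. The inhibitor was added before compound exposure. Vacuolization was judged in live cells by phase-contrast microscopy.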

[11] = test system: HeLa; experiment: Induction of methuosis in human HeLa cells assessed as increase in vacuole formation preincubated cells with dynamin inhibitor dynasore for 1 hr followed by compound addition measured after 24 hrs by phase contrast microscopic analysis; format: functional, cell-based; outline: as §4
[12] = test system: SK-N-MC; experiment: Anticancer activity against human SK-N-MC cells assessed as vacuole formation at 20 uM after 24 hrs by phase contrast microscopic analysis; format: functional, cell-based
[13] = test system: HeLa; experiment: Anticancer activity against human HeLa cells assessed as vacuole formation at 20 uM after 12 hrs by phase contrast microscopic analysis; format: functional, cell-based
[14] = test system: MCF7; experiment: Anticancer activity against human MCF7 cells assessed as cell viability after 48 hrs by CCK8 assay; format: functional, cell-based; details: MCF7, 48 h
Outline: (§5)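 Seeded at 1000 cells/well in DMEM with 10% FBS at 37 °C, 5% CO2, overnight pre-incubation. Serial dilutions from a 100 mM DMSO stock gave final 0–50 µM, with 48 h exposure. CCK-8 read at 450 nm. IC50 fitted against DMSO control, given with s.d., n = 3 independent experiments.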

[15] = test system: HeLa; experiment: Induction of apoptosis in human HeLa cells assessed as increase in cleaved caspase-3 levels at 30 to 100 uM after 48 hrs by Western blot analysis; format: functional, cell-based; outline: as §1
[16] = test system: HeLa; experiment: Induction of autophagy in human HeLa cells assessed as conversion of LC3-1 to LC3-2 at 15 to 25 uM after 24 hrs by Western blot analysis; format: functional, cell-based
Outline: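 HeLa given indicated concentrations or 0.1% DMSO for 24 h. RIPA lysates, BCA-normalized, SDS-PAGE and PVDF transfer. Probed with anti-LC3 (overnight, 4 °C) after 5% milk block, infrared detection, GAPDH for normalization.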

[17] = test system: HT-1080; experiment: Anticancer activity against human HT1080 cells assessed as cell viability after 48 hrs by CCK8 assay; format: functional, cell-based; details: HT-1080, 48 h; outline: as §5
[18] = Cytotoxicity against mouse C2C12 cells assessed as cell viability at 20 uM after 24 to 48 hrs by CCK8 assay relative to control; format: cell-based; details: read-out: Activity; outline: as §2
[19] = test system: HeLa; experiment: Anticancer activity against human HeLa cells assessed as vacuole formation at 20 uM after 24 hrs by phase contrast microscopic analysis; format: functional, cell-based
[20] = test system: HT-1080; experiment: Anticancer activity against human HT1080 cells assessed as vacuole formation at 20 uM after 24 hrs by phase contrast microscopic analysis; format: functional, cell-based
[21] = test system: HeLa; experiment: Anticancer activity against human HeLa cells assessed as cell viability at 20 uM after 24 to 72 hrs by CCK8 assay relative to control; format: functional; details: read-out: Activity
Outline: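 HeLa cells seeded at 5000/well and pre-incubated overnight, then exposed to 20 µM. CCK-8 absorbance at 450 nm read at 24, 48 and 72 h, relative to DMSO-treated control. Six wells per condition, experiments repeated at least three times.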

[22] = test system: HeLa; experiment: Induction of methuosis in human HeLa cells assessed as decrease in cell viability at 20 uM preincubated with macropinocytosis inhibitor EIPA for 30 mins followed by compound addition measured after 24 to 72 hrs by CCK8 assay; format: functional, cell-based
Outline: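 HeLa pretreated 30 min with or without 50 µM EIPA, then given 20 µM or DMSO. CCK-8 viability read at the indicated times.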

[23] = test system: MCF7; experiment: Anticancer activity against human MCF7 cells assessed as cell viability at 20 uM after 48 hrs by CCK8 assay relative to control; format: functional; details: MCF7, 48 h, read-out: Activity; outline: as §3
[24] = test system: HeLa; experiment: Anticancer activity against human HeLa cells assessed as vacuole formation preincubated cells with 3-MA followed by compound addition measured after 24 hrs by phase contrast microscopic analysis; format: functional, cell-based
Outline: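 HeLa cells pretreated 1 h with or without 3-MA before compound or DMSO. Phase-contrast images obtained after 24 h.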

[25] = test system: HeLa; experiment: Anticancer activity against human HeLa cells assessed as cell viability after 48 hrs by CCK8 assay; format: functional, cell-based; outline: as §5

pIC50 [14]: 4.75
pIC50 [17]: 4.76
pIC50 [25]: 4.82
Compound: C[C@H]1[C@H](C)CC[C@]2(C(=O)O)CC[C@]3(C)C(=CC[C@@H]4[C@@]5(C)Cc6cnn(-c7ccc(C#N)cc7)c6C(C)(C)[C@@H]5CC[C@]43C)[C@H]12
Activity [1]: Active
Activity [2]: inactive
Activity [3]: inactive
Activity [4]: Active
viability at 20 µM [5]: 28%
Activity [6]: Active
viability at 20 µM [7]: 28.6%
Activity [8]: Active
viability at 20 µM [9]: 27.9%
Activity [10]: inactive
Activity [11]: inactive
Activity [12]: Active
Activity [13]: Active
Activity [15]: Active
Activity [16]: Active
viability at 20 µM [18]: 13%
Activity [19]: Active
Activity [20]: Active
viability at 20 µM [21]: 74.2%
Activity [22]: inactive
viability at 20 µM [23]: 25.2%
Activity [24]: Active
